Measured values pooled from the literature.
Each line is one published result; the experiments were not run side by side.
Target: Dual specificity protein kinase CLK3 (CLK3, Homo sapiens, UniProt P49761)

Compound	effect on	mode	technique	concentration	measurement	value
Nc1ncnc2occ(-c3ccc(NC(=O)Nc4cc(C(F)(F)F)ccc4F)cc3)c12	cell-free assay	inhibitor		20 µM	remaining signal	54%
Cn1c2c(Cl)c(Cl)ccc2c2cc(N)[nH]c(=O)c21	thermal stability		DSF	10 µM	ΔTm	0.6 °C
CN(C)C(=O)Cn1cc(-c2nc([C@@](C)(c3ccc(-c4cnc(N)nc4)cc3)C3CC3)no2)cn1	cell-free assay		competition with immobilised ligand	1 µM	remaining binding	100%
O=C(Nc1cnn(-c2csc(C(=O)NC3COC3)c2)c1)Nc1c(F)cccc1Cl	enzyme activity	inhibitor		5 µM	remaining activity	93.5%
CCN(CC)c1ccc(C2=NNC(=O)CC2C)cc1[N+](=O)[O-] (stereo not drawn)	enzyme activity	inhibitor		10 µM	remaining activity	85%
CCN(CC)CCNC(=O)c1c(C)[nH]c(/C=C2\C(=O)Nc3ccc(F)cc32)c1C	enzyme activity	inhibitor		10 µM	inhibition	23%
CN1CCN(c2cnc3c(C4CCN(C(=O)c5ccc(OC(F)(F)F)cc5N)CC4)ncnc3c2)CC1	cell-free assay		competition with immobilised ligand	1 µM	remaining binding	100%
CC(C)(C)c1nc2c(s1)c1nc(N)ncc1c1ccc(NS(=O)(=O)c3c(F)cccc3F)c(F)c12	enzyme activity	inhibitor	radiometric	1 µM	remaining activity	82%
Cc1cnc(NC2CCOCC2)nc1-n1cnc(C(=O)NC(CN)c2cc(F)cc(Cl)c2)c1 (stereo not drawn)	enzyme activity	inhibitor	radiometric	1 µM	remaining activity	99%
COc1cc2ncnc(Nc3ccc(Oc4ccccc4)c(C)c3C)c2cc1OC	enzyme activity	inhibitor		1 µM	inhibition	-3%
Cn1c2c(c3ccc(Cl)c(Cl)c31)C(C#N)C1(CCCC1)NC2=O (stereo not drawn)	thermal stability		DSF	10 µM	ΔTm	0.3 °C
COc1cc2c(Nc3ccc(Br)cc3F)ncnc2cc1OCC1CCN(C)CC1	cell-free assay			0.5 µM	remaining signal	100%
CO[C@@H](C)c1c(Nc2ccc([C@H](N(C)C(=O)C3CCS(=O)(=O)CC3)C(F)(F)F)cc2)cnc2cc(Cl)nn12	cell-free assay		competition with immobilised ligand	1 µM	remaining binding	87%
CCN1/C(=C/C(C)=O)Sc2ccc(OC)cc21	cell-free assay			0.5 µM	remaining signal	95%
C[C@H](NC(=O)c1cnc2n1[C@](C)(Cc1ccc(C#N)cc1)C(=O)N2c1cc(Cl)c(F)c(Cl)c1)C(=O)NC1(c2ccccn2)CC1	cell-free assay		competition with immobilised ligand	1 µM	remaining binding	96%
Clc1ccc(Nc2nnc(Cc3ccncc3)c3ccccc23)cc1	cell-free assay			0.5 µM	remaining signal	105%
CCCS(=O)(=O)Nc1ccc(F)c(C(=O)c2c[nH]c3ncc(-c4ccc(Cl)cc4)cc23)c1F	enzyme activity	inhibitor		1 µM	inhibition	< 10%
N#CC1c2c([nH]c3c(Cl)c(Cl)ccc23)C(=O)NC12CCCCC2 (racemic)	thermal stability		DSF	10 µM	ΔTm	2.1 °C
C[C@@H]1CN(c2cc(-c3nn(C)c4ccc(OC5(C)CC5)cc34)ncn2)C[C@H](C)O1	cell-free assay		competition with immobilised ligand	1 µM	remaining binding	98%
Cc1ccc(NC(=O)c2ccc(C)c(C(F)(F)F)c2)cc1C#Cc1nn(C2CCC(O)CC2)c2ncnc(N)c12 (stereo not drawn)	cell-free assay			10 µM	remaining signal	83%
Cn1c2c(c3ccc(Cl)c(Cl)c31)C(C#N)C1(CCOCC1)NC2=O (stereo not drawn)	thermal stability		DSF	10 µM	ΔTm	0.1 °C
CN(C)c1ncnc(-c2ccc3nc(Nc4cc(CN5CCN(C(=O)CC(F)(F)F)CC5)ccn4)[nH]c3c2)c1Cl	cell-free assay		competition with immobilised ligand	1 µM	remaining binding	100%
CNC(=O)c1cc(Oc2ccc(NC(=O)Nc3ccc(Cl)c(C(F)(F)F)c3)cc2)ccn1	enzyme activity	inhibitor		0.3 µM	inhibition	-1%
Cc1nccc(COC(=O)N2C[C@@H]3[C@@H](CNC(=O)c4ccc5[nH]nnc5c4)[C@@H]3C2)n1	cell-free assay		competition with immobilised ligand	1 µM	remaining binding	90%
O=C1NC(=O)c2cc(Nc3ccc(F)cc3)c(Nc3ccc(F)cc3)cc21	cell-free assay			0.5 µM	remaining signal	93.7%
Cn1c2c(Cl)c(Cl)ccc2c2cc[nH]c(=O)c21	thermal stability		DSF	10 µM	ΔTm	1.5 °C
Cc1ccc(Nc2nccc(N(C)c3ccc4c(C)n(C)nc4c3)n2)cc1S(N)(=O)=O	enzyme activity	inhibitor		0.3 µM	inhibition	2%
CC(=O)C1=C(C)N(c2cccc(C(F)(F)F)c2)C(=O)N[C@@H]1c1ccc(C#N)nc1	cell-free assay		competition with immobilised ligand	1 µM	remaining binding	100%
COc1cc(Nc2c(C#N)cnc3cc(OCCCN4CCN(C)CC4)c(OC)cc23)c(Cl)cc1Cl	cell-free assay			0.5 µM	remaining signal	94.9%
CC/C(=N\NC(=O)NCc1cccc(O)c1)c1ccc(O)c(C)c1O	enzyme activity	inhibitor		0.1 µM	inhibition	-1.4%
